An excerpt weighted towards active compounds, which were near 1.4% of everything screened.
Fh CTSL1 inh – Fasciola hepatica cathepsin L1 inhibitors, primary screen, counter-screen for PFM18AAP inhibitor project, biochemical, QFRET, fluorogenic peptide substrate; recombinant F. hepatica cathepsin L1, Z-Leu-Arg-MCA fluorescence; inhibition, % at 5.96 µM; hit rate 0.49% among 300,000; AID 1906, 2009;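 active means inhibition above the mean of all tested compounds plus 3 SD, set per screening campaign, cut at about 17% in these data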
HKDC1 inh – HKDC1 hexokinase inhibitors, primary screen, biochemical, fluorescence, uHTS. recombinant HKDC1, G6PDH/diaphorase resazurin coupled fluorescence. Q2TB90. inhibition, % at 20 µM. AID 493160, 2011. hit rate 0.16% among 340,000;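 active means inhibition above about 35% when tested at 20 µM, limit read from the data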
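Test system: Recombinant HKDC1 (HK5) hexokinase enzyme, produced in-house | Input: HKDC1 at 5 µg/mL | Buffer or medium: Tris pH 8.0 buffer with MgCl2, Tween-20, BSA, BME | Schedule: 90 min reaction incubation at room temperature, dark | Technique: Resazurin-to-resorufin fluorescence via G6PDH and diaphorase coupling, 525/613 nm | Controls: DMSO wells with and without enzyme mix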
ATG4B inh – ATG4B protease inhibitors, primary screen, biochemical, fluorescence, uHTS. Cysteine protease ATG4B (Homo sapiens), Q9Y4P1. ATG4B cleavage of LC3-PLA2, NBD-HPC fluorescence, 1 h. inhibition, % at 8.33 µM. hit rate 0.51% among 340,000; in the data active means inhibition above about 40%
Target sequence (Q9Y4P1 whole entry, looked up): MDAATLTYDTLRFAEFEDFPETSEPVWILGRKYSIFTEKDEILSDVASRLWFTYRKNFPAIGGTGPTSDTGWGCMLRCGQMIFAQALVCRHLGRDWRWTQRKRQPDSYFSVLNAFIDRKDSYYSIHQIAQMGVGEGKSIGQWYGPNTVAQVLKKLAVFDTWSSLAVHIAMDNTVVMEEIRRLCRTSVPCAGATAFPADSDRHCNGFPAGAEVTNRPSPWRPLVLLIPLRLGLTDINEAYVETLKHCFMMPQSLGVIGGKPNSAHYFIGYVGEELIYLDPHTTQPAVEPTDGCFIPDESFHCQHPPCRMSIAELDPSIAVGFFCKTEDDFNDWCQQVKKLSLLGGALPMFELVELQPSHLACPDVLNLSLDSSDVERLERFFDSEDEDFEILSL
Diaphorase inh – diaphorase inhibitors and chemical oxidizers, primary screen, counter-screen for diaphorase-coupled primary assays, biochemical, uHTS, resorufin fluorescence; diaphorase resazurin-to-resorufin fluorescence, NADH, 16 min; bacterial (C. kluyveri) enzyme, not human; inhibition, % at 20 µM; hit rate 0.69% among 190,000; AID 1217, 2008;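 active means primary screen inhibition at 20 µM above a set limit, cut at about 50% in these data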
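Detection: fluorescence of resorufin formed from resazurin, Ex 544/Em 590 nm; test system: Clostridium kluyveri diaphorase enzyme; amount: 0.14 U/mL diaphorase, enzyme working solution; times: 16-min room-temperature incubation before reading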
Diaphorase act – compounds boosting diaphorase resazurin reduction – biochemical, uHTS, resorufin fluorescence, counter-screen for diaphorase-coupled primary assays, primary screen; Diaphorase/resazurin coupled assay, 16 min; stronger effect = higher value; 1 = vehicle wells, 0 = NADH-free wells; activation factor at 20 µM; hit rate 0.005% among 190,000;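 active means diaphorase activity raised at least twofold by the compound at 20 µM; inactive means activation factor below 2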
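Material: purified diaphorase enzyme from Clostridium kluyveri; Also added: 0.114 mM NADH and 0.1 mM resazurin, final amounts; Doses: single compound dose of 20 µM, 1% DMSO final; Times: 16 min enzyme reaction, ambient temperature; Detection: resorufin fluorescence, excitation 544 nm, emission 590 nm; Measure: increased resorufin signal from activators or reducing compounds.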
ATG4B conf – ATG4B protease inhibitors, retest, confirmation, biochemical, fluorescence, single concentration; AID 504757, 2011; hit rate 92% among 320; inhibition, % at 8.33 µM; shares compounds with ATG4B inh; ATG4B protease fluorescent substrate cleavage assay; in the data active means inhibition above about 39%
PLA2 counter – PLA2 enzyme inhibition, counter-screen for ATG4B inhibitor project, biochemical, single concentration, uHTS hits; hit rate 66% among 1,600; inhibition, % at 8.33 µM; purified PLA2, NBD-C6-HPC fluorescence, 45 min; shares compounds with ATG4B inh; in the data active means inhibition above about 50%
Numbers stand for hits.

What do the screens show for `O=C(Cc1ccc(NC(=O)C2CCN(C(=O)C3CCC3)CC2)cc1)Nc1ccc(C(=O)N2CCOCC2)cc1`?
HKDC1 inh: inactive; ATG4B inh: inactive

What do the screens show for `Cc1cc(=O)oc2cc(OCC(=O)Nc3cccc(S(=O)(=O)N(C)C)c3)ccc12`?
Fh CTSL1 inh: inactive; HKDC1 inh: inactive; ATG4B inh: 40.0; Diaphorase inh: inactive; Diaphorase act: inactive; PLA2 counter: inactive

What do the screens show for `O=C(O)c1ccc(NC(=O)c2ccccc2NC(=O)c2cccc(F)c2)cc1`?
Fh CTSL1 inh: inactive; HKDC1 inh: inactive; ATG4B inh: inactive

Results for COc1cccc(CNC(=O)CCNC(=O)C2CCN(S(=O)(=O)c3ccccc3)CC2)c1 ?
Fh CTSL1 inh: inactive; HKDC1 inh: inactive; ATG4B inh: inactive

Results for Cc1c(Cl)cccc1NC(=O)Nc1cc(C(C)(C)C)on1 ?
Fh CTSL1 inh: inactive; HKDC1 inh: inactive; ATG4B inh: 78; PLA2 counter: 84

How did Nc1c(C(=O)NCc2ccc(Cl)cc2)sc2nc3c(c(C(F)(F)F)c12)CCC3 do in these assays?
Fh CTSL1 inh: inactive; HKDC1 inh: inactive; ATG4B inh: inactive; Diaphorase inh: inactive; Diaphorase act: inactive

How did COC(=O)COc1ccc(-c2ccc(F)cc2)cc1C=O do in these assays?
Fh CTSL1 inh: inactive; HKDC1 inh: inactive; ATG4B inh: 43; Diaphorase inh: inactive; Diaphorase act: inactive; PLA2 counter: 59

How did Cc1ccc(S(=O)(=O)Nc2ccccc2/C=N/c2nc3ccccc3n2C(C)C)cc1 do in these assays?
Fh CTSL1 inh: inactive; HKDC1 inh: inactive; ATG4B inh: 55; Diaphorase inh: inactive; Diaphorase act: inactive; ATG4B conf: 57; PLA2 counter: inactive

What do the screens show for `Nc1nn(-c2ccccc2)c(N)c1N=Nc1ccc2c(c1)OCO2`?
Fh CTSL1 inh: inactive; HKDC1 inh: inactive; ATG4B inh: 41; Diaphorase inh: inactive; Diaphorase act: inactive; ATG4B conf: 76; PLA2 counter: inactive

Results for O=C1NC(=S)/C(=C\c2ccc(-c3ccccc3Cl)o2)S1 ?
Fh CTSL1 inh: inactive; HKDC1 inh: inactive; ATG4B inh: 65; Diaphorase inh: inactive; Diaphorase act: inactive; PLA2 counter: inactive

How did Cc1ccccc1Oc1cc(NC(=O)CCCn2nc(C)c([N+](=O)[O-])c2C)cc([N+](=O)[O-])c1 do in these assays?
Fh CTSL1 inh: inactive; HKDC1 inh: inactive; ATG4B inh: 66; Diaphorase inh: inactive; Diaphorase act: inactive; PLA2 counter: 63

Results for O=C(C1=C(Nc2ccccc2)c2ccccc2S(=O)(=O)N1)c1ccccc1 ?
Fh CTSL1 inh: inactive; HKDC1 inh: inactive; ATG4B inh: 74; Diaphorase inh: inactive; Diaphorase act: inactive; PLA2 counter: 83

What do the screens show for `O=C(c1ccc2c(=O)n(C3CCCC3)c(=S)[nH]c2c1)N1CCc2ccccc21`?
Fh CTSL1 inh: inactive; HKDC1 inh: inactive; ATG4B inh: 54; Diaphorase inh: inactive; Diaphorase act: inactive; PLA2 counter: 77

Results for O=C(Cc1cccs1)NCCS(=O)(=O)N1CCN(c2ccccc2F)CC1 ?
Fh CTSL1 inh: inactive; HKDC1 inh: inactive; ATG4B inh: inactive

Results for CC1=CC(=O)C=C(C)C1=NOS(=O)(=O)c1ccccc1 ?
HKDC1 inh: inactive; ATG4B inh: inactive; Diaphorase inh: inactive; Diaphorase act: inactive

How did COc1ccc(C)cc1NC(=O)C1CCN(C(=O)c2ccc(C(C)(C)C)cc2)CC1 do in these assays?
Fh CTSL1 inh: inactive; HKDC1 inh: inactive; ATG4B inh: inactive

How did CC(C)NC(=O)c1ccc2c(c1)N(Cc1ccccc1)C(=O)C(C)(C)O2 do in these assays?
HKDC1 inh: inactive; ATG4B inh: inactive

What do the screens show for `CC(NC(=O)CN1C(=O)c2ccccc2C1=O)c1ccccc1` (stereo not given)?
Fh CTSL1 inh: inactive; HKDC1 inh: inactive; ATG4B inh: inactive

Compound activity as filed in PubChem.
